Test results taken from ChEMBL document CHEMBL1129328, “Structure-activity studies of 6-(tetrazolylalkyl)-substituted decahydroisoquinoline-3-carboxylic acid AMPA receptor antagonists. 1. Effects of stereochemistry, chain length, and chain substitution” (J Med Chem, 1996).
pIC50: −log10 of the molar value.

Key:
[1] = biological target: T1, Glutamate receptor ionotropic, AMPA (Rattus norvegicus, UniProt P19490+P19491+P19492+P19493); test: Compound was tested for AMPA receptor antagonistic activity by measuring its ability to inhibit depolarizations induced by 40 uM AMPA in rat cortical slice preparation; format: functional
Summary of the method: (§1)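 Rat cortical slice (cortical wedge) preparation. Antagonism measured as inhibition of depolarizations evoked by 40 uM AMPA (a few cases 40 uM quisqualic acid instead) or 40 uM NMDA. Compounds were also applied alone to check for agonist activity.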

[2] = biological target: T1, Glutamate receptor ionotropic, AMPA; test: Binding affinity at Ionotropic glutamate receptor AMPA in rat cortical tissue by [3H]AMPA displacement.
[3] = biological target: Glutamate receptor ionotropic, kainate; format: functional
[4] = biological target: Glutamate receptor ionotropic, kainate; test: Binding affinity at Ionotropic glutamate receptor kainate in rat cortical tissue by [3H]-kainic acid displacement.
Summary of the method: (§2)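 Displacement of radioligand from rat cortical tissue membranes: [3H]CGS 19755 for NMDA sites, [3H]kainic acid for kainate sites. Each determination run in triplicate unless otherwise indicated.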

Glutamate NMDA receptor [5] = test: Binding affinity at N-methyl-D-aspartate glutamate receptor in rat cortical tissue by [3H]-CGS- 19755 displacement.; summary of the method: as §2
Glutamate NMDA receptor [6] = test: (§3) Compound was tested for NMDA receptor antagonistic activity by measuring its ability to inhibit depolarizations induced by 40 uM NMDA in rat cortical slice preparation.; format: functional
[7] = biological target: T1, Glutamate receptor ionotropic, AMPA; test: AMPA receptor antagonistic activity as inhibition of depolarizations induced by 40 uM AMPA in rat cortical slice preparation; format: functional
[8] = biological target: T1, Glutamate receptor ionotropic, AMPA; test: Compound was tested for AMPA receptor antagonistic activity by measuring its ability to inhibit depolarizations induced by 40 uM quisqualic acid in rat cortical slice preparation.; format: functional; summary of the method: as §1
[9] = biological target: Glutamate NMDA receptor (Rattus norvegicus) (UniProt P35439+Q00959+Q00960+Q00961+Q62645+Q8VHN2+Q9R1M7); test: as §3; format: functional; summary of the method: as §1

| Compound | pIC50 [1] | pIC50 [2] | pIC50 [3] | pIC50 [4] | pIC50 (Glutamate NMDA receptor [5]) | pIC50 (Glutamate NMDA receptor [6]) | pIC50 [7] | pIC50 [8] | inhibition [9] [%] |
| --- | --- | --- | --- | --- | --- | --- | --- | --- | --- |
| CC(Cc1nnn[nH]1)[C@H]1CC[C@H]2CN[C@H](C(=O)O)C[C@H]2C1 (stereo partly drawn) | 5.22 | 5.52 | 4.24 | 4.46 | 4.27 | < 4.00 |  |  |  |
| O=C(O)[C@@H]1C[C@H]2C[C@H](CCc3nnn[nH]3)CC[C@H]2CN1 |  | 4.22 | < 4.00 | 3.74 | 4.22 |  | < 4.00 |  |  |
| O=C(O)[C@@H]1C[C@H]2C[C@@H](CCCCc3nnn[nH]3)CC[C@H]2CN1 |  | 4.24 | > 4.00 | < 4.00 | < 4.00 | < 4.00 | 4.56 |  |  |
| O=C(O)[C@@H]1C[C@H]2C[C@@H](Cc3nnn[nH]3)CC[C@H]2CN1 |  | 4.07 | < 4.00 | < 4.00 | 6.03 | 5.85 |  | < 4.00 |  |
| O=C(O)[C@@H]1C[C@H]2C[C@@H](CCc3nn[nH]n3)CC[C@H]2CN1 [TEZAMPANEL ANHYDROUS] |  |  | 4.50 | 3.61 |  | 4.21 | 5.22 |  |  |
| O=C(O)[C@@H]1C[C@H]2C[C@H](OCc3nn[nH]n3)CC[C@H]2CN1 |  | < 4.00 | < 4.00 | < 4.00 | 5.28 | 4.87 | < 4.00 |  |  |
| CN(Cc1nn[nH]n1)[C@H]1CC[C@H]2CN[C@H](C(=O)O)C[C@H]2C1 |  | < 4.00 | < 4.00 | < 4.00 | 4.18 | < 4.00 | < 4.00 |  |  |
| O=C(O)[C@@H]1C[C@H]2C[C@@H](c3nnn[nH]3)CC[C@H]2CN1 |  | 4.89 | < 4.00 | 4.50 |  | 5.12 | 4.39 |  |  |
| O=C(O)[C@@H]1C[C@H]2C[C@@H](C(Cc3nnn[nH]3)c3ccccc3)CC[C@H]2CN1 (stereo partly drawn) | 5.05 | 5.01 | 4.63 | < 4.00 | 4.82 | 4.00 |  |  |  |
| O=C(O)[C@@H]1C[C@H]2C[C@@H](NCc3nn[nH]n3)CC[C@H]2CN1 |  | < 4.00 | < 4.00 | < 4.00 | 4.94 | 4.48 | 4.16 |  |  |
| O=C(O)[C@@H]1C[C@H]2C[C@@H](CCCc3nnn[nH]3)CC[C@H]2CN1 |  | 4.77 | < 4.00 | 4.73 | 4.57 | < 4.00 |  | 4.66 |  |
| O=C(O)[C@@H]1C[C@H]2C[C@@H](OCc3nn[nH]n3)CC[C@H]2CN1 |  | 4.62 | < 4.00 | 4.26 | 5.23 | 4.55 | 4.53 |  |  |

Now from value to molecule:

| pIC50 [1] | pIC50 [2] | pIC50 [3] | pIC50 [4] | pIC50 (Glutamate NMDA receptor [5]) | pIC50 (Glutamate NMDA receptor [6]) | pIC50 [7] | pIC50 [8] | inhibition [9] [%] | Compound |
| --- | --- | --- | --- | --- | --- | --- | --- | --- | --- |
|  | < 4.00 | < 4.00 | < 4.00 | < 5.00 | < 4.00 | < 4.00 |  |  | O=C(O)[C@H]1C[C@H]2CC(CCc3nnn[nH]3)CC[C@H]2CN1 (stereo partly drawn) |
|  | < 4.00 | < 4.00 | < 4.00 | < 4.00 | < 4.00 | < 4.00 |  |  | O=C(O)[C@@H]1C[C@H]2C[C@@H](CCc3nnn[nH]3)CC[C@@H]2CN1 |
|  | 4.64 |  | < 4.00 | < 4.00 |  |  |  |  | O=CN(Cc1nn[nH]n1)[C@H]1CC[C@H]2CN[C@H](C(=O)O)C[C@H]2C1 |
|  | 5.38 |  | 4.56 | < 4.00 |  |  |  |  | CC(C[C@H]1CC[C@H]2CN[C@H](C(=O)O)C[C@H]2C1)c1nnn[nH]1 (stereo partly drawn) |
|  | < 4.00 | < 4.00 | < 4.00 | 4.89 |  | < 4.00 |  | 50 | O=C(O)[C@@H]1NCC[C@H]2CC(CCc3nnn[nH]3)CC[C@H]21 (stereo partly drawn) |
|  | < 4.00 | < 4.00 | < 5.00 | < 5.00 | < 4.00 | < 4.00 |  |  | O=C(O)C1Cc2cc(CCc3nnn[nH]3)ccc2CN1 (stereo not drawn) |
